In ChEMBL document CHEMBL5376013, “Design, synthesis and biological evaluation of novel morpholinopyrimidine-5-carbonitrile derivatives as dual PI3K/mTOR inhibitors” (RSC Med Chem, 2024):

Legend:
Format in all cases: functional
Conditions in all cases: read-out: GI
SR = test: Antitumor activity against human SR cells assessed as growth inhibition at 10 uM relative to control
Summary of the method: (§1)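 Drug exposure 48 h at 37 °C, 5% CO2. Adherent cells fixed with cold TCA (10% final), suspension cells with TCA (16% final). Stained with 0.4% SRB in 1% acetic acid, dissolved in 10 mM Tris, A515. Growth relative to time-zero and untreated control.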

LOX IMVI = test: Antitumor activity against human LOX IMVI cells assessed as growth inhibition at 10 uM relative to control
Summary of the method: (§2)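 After drug addition, plates were incubated 48 h at 37 °C under 5% CO2. Adherent cells were fixed with cold TCA (10% final, 60 min, 4 °C) and suspension cells with 16% final TCA. Staining used 0.4% SRB in 1% acetic acid, solubilized in 10 mM trizma, read at A515. Percent growth was calculated from time-zero, control and treated absorbances.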

KM12 = test: Antitumor activity against human KM12 cells assessed as growth inhibition at 10 uM relative to control; summary of the method: as §2
NCI-H522 = test: Antitumor activity against human NCI-H522 cells assessed as growth inhibition at 10 uM relative to control; summary of the method: as §2
OVCAR-3 = test: Antitumor activity against human OVCAR-3 cells assessed as growth inhibition at 10 uM relative to control; summary of the method: as §2
OVCAR-5 = test: Antitumor activity against human OVCAR-5 cells assessed as growth inhibition at 10 uM relative to control; summary of the method: as §2
HCC 2998 = test: Antitumor activity against human HCC 2998 cells assessed as growth inhibition at 10 uM relative to control; summary of the method: as §2
SW-620 = test: Antitumor activity against human SW-620 cells assessed as growth inhibition at 10 uM relative to control; summary of the method: as §1
SK-MEL-2 = test: Antitumor activity against human SK-MEL-2 cells assessed as growth inhibition at 10 uM relative to control; summary of the method: as §2
BT-549 = test: Antitumor activity against human BT-549 cells assessed as growth inhibition at 10 uM relative to control; summary of the method: as §2
CCRF-CEM = test: Antitumor activity against human CCRF-CEM cells assessed as growth inhibition at 10 uM relative to control; summary of the method: as §2
NCI-H460 = test: Antitumor activity against human NCI-H460 cells assessed as growth inhibition at 10 uM relative to control; summary of the method: as §2
CAKI-1 = test: Antitumor activity against human CAKI-1 cells assessed as growth inhibition at 10 uM relative to control; summary of the method: as §2
Malme-3M = test: Antitumor activity against human Malme-3M cells assessed as growth inhibition at 10 uM relative to control; summary of the method: as §2
UO-31 = test: Antitumor activity against human UO-31 cells assessed as growth inhibition at 10 uM relative to control; summary of the method: as §1
SN12C = test: Antitumor activity against human SN12C cells assessed as growth inhibition at 10 uM relative to control; summary of the method: as §1
HL-60 = test: Antitumor activity against human HL-60 cells assessed as growth inhibition at 10 uM relative to control; summary of the method: as §2
Hs-578T = test: Antitumor activity against human Hs-578T cells assessed as growth inhibition at 10 uM relative to control; summary of the method: as §2
NCI-H322M = test: Antitumor activity against human NCI-H322M cells assessed as growth inhibition at 10 uM relative to control; summary of the method: as §2
K562 = test: Antitumor activity against human K562 cells assessed as growth inhibition at 10 uM relative to control; summary of the method: as §2
IGROV-1 = test: Antitumor activity against human IGROV-1 cells assessed as growth inhibition at 10 uM relative to control; summary of the method: as §2
A549 = test: Antitumor activity against human A549 cells assessed as growth inhibition at 10 uM relative to control; summary of the method: as §2
OVCAR-8 = test: Antitumor activity against human OVCAR-8 cells assessed as growth inhibition at 10 uM relative to control; summary of the method: as §2
MOLT-4 = test: Antitumor activity against human MOLT-4 cells assessed as growth inhibition at 10 uM relative to control; summary of the method: as §2
MDA-MB-435 = test: Antitumor activity against human MDA-MB-435 cells assessed as growth inhibition at 10 uM relative to control; summary of the method: as §2
COLO 205 = test: Antitumor activity against human COLO 205 cells assessed as growth inhibition at 10 uM relative to control; summary of the method: as §2
SNB-75 = test: Antitumor activity against human SNB-75 cells assessed as growth inhibition at 10 uM relative to control; summary of the method: as §1
MCF7 = test: Antitumor activity against human MCF7 cells assessed as growth inhibition at 10 uM relative to control; summary of the method: as §2
786-0 = test: Antitumor activity against human 786-0 cells assessed as growth inhibition at 10 uM relative to control; summary of the method: as §2
HOP-62 = test: Antitumor activity against human HOP-62 cells assessed as growth inhibition at 10 uM relative to control; summary of the method: as §2
RPMI-8226 = test: Antitumor activity against human RPMI-8226 cells assessed as growth inhibition at 10 uM relative to control; summary of the method: as §2
U-251 = test: Antitumor activity against human U-251 cells assessed as growth inhibition at 10 uM relative to control; summary of the method: as §1
HCT-15 = test: Antitumor activity against human HCT-15 cells assessed as growth inhibition at 10 uM relative to control; summary of the method: as §2
SNB-19 = test: Antitumor activity against human SNB-19 cells assessed as growth inhibition at 10 uM relative to control; summary of the method: as §1
NCI-H226 = test: Antitumor activity against human NCI-H226 cells assessed as growth inhibition at 10 uM relative to control; summary of the method: as §2
SK-MEL-5 = test: Antitumor activity against human SK-MEL-5 cells assessed as growth inhibition at 10 uM relative to control; summary of the method: as §1
MDA-MB-231 = test: Antitumor activity against human MDA-MB-231 cells assessed as growth inhibition at 10 uM relative to control; summary of the method: as §2
SK-MEL-28 = test: Antitumor activity against human SK-MEL-28 cells assessed as growth inhibition at 10 uM relative to control; summary of the method: as §1
HCT-116 = test: Antitumor activity against human HCT-116 cells assessed as growth inhibition at 10 uM relative to control; summary of the method: as §2
NCI-H23 = test: Antitumor activity against human NCI-H23 cells assessed as growth inhibition at 10 uM relative to control; summary of the method: as §2
SF-539 = test: Antitumor activity against human SF-539 cells assessed as growth inhibition at 10 uM relative to control; summary of the method: as §2
T47D = test: Antitumor activity against human T47D cells assessed as growth inhibition at 10 uM relative to control; summary of the method: as §1
MDA-MB-468 = test: Antitumor activity against human MDA-MB-468 cells assessed as growth inhibition at 10 uM relative to control; summary of the method: as §2
RXF 393 = test: Antitumor activity against human RXF 393 cells assessed as growth inhibition at 10 uM relative to control; summary of the method: as §2
EKVX = test: Antitumor activity against human EKVX cells assessed as growth inhibition at 10 uM relative to control; summary of the method: as §2
HT-29 = test: Antitumor activity against human HT-29 cells assessed as growth inhibition at 10 uM relative to control; summary of the method: as §2

With `N#Cc1c(-c2ccc(Cl)cc2)nc(N/N=C2/C(=O)Nc3ccccc32)nc1N1CCOCC1` as the molecule, how does the inhibition of growth at 10 µM (SR) read?
Its inhibition of growth at 10 µM is 25.7%.

What about the inhibition of growth at 10 µM (LOX IMVI) of the same molecule?
The inhibition of growth at 10 µM was less than 1%.

And the inhibition of growth at 10 µM (KM12)?
The inhibition of growth at 10 µM was less than 1%.

What about the inhibition of growth at 10 µM (NCI-H522) of the same molecule?
The inhibition of growth at 10 µM was less than 1%.

What about the inhibition of growth at 10 µM (OVCAR-3) of the same molecule?
The inhibition of growth at 10 µM was less than 1%.

And the inhibition of growth at 10 µM (OVCAR-5)?
The inhibition of growth at 10 µM was less than 1%.

And the inhibition of growth at 10 µM (HCC 2998)?
The inhibition of growth at 10 µM was less than 1%.

And the inhibition of growth at 10 µM (SW-620)?
Its inhibition of growth at 10 µM is 10.1%.

What about the inhibition of growth at 10 µM (SK-MEL-2) of the same molecule?
Its inhibition of growth at 10 µM is less than 1%.

And the inhibition of growth at 10 µM (BT-549)?
The inhibition of growth at 10 µM was less than 1%.

What about the inhibition of growth at 10 µM (CCRF-CEM) of the same molecule?
Its inhibition of growth at 10 µM is less than 1%.

What about the inhibition of growth at 10 µM (NCI-H460) of the same molecule?
The inhibition of growth at 10 µM was 17.6%.

What about the inhibition of growth at 10 µM (CAKI-1) of the same molecule?
The inhibition of growth at 10 µM was less than 1%.

What about the inhibition of growth at 10 µM (Malme-3M) of the same molecule?
The inhibition of growth at 10 µM was less than 1%.

What about the inhibition of growth at 10 µM (UO-31) of the same molecule?
The inhibition of growth at 10 µM was less than 1%.

And the inhibition of growth at 10 µM (SN12C)?
The inhibition of growth at 10 µM was less than 1%.

And the inhibition of growth at 10 µM (HL-60)?
The inhibition of growth at 10 µM was less than 1%.

And the inhibition of growth at 10 µM (Hs-578T)?
Its inhibition of growth at 10 µM is less than 1%.

And the inhibition of growth at 10 µM (NCI-H322M)?
Its inhibition of growth at 10 µM is less than 1%.

And the inhibition of growth at 10 µM (K562)?
Its inhibition of growth at 10 µM is less than 1%.

What about the inhibition of growth at 10 µM (IGROV-1) of the same molecule?
Its inhibition of growth at 10 µM is less than 1%.

And the inhibition of growth at 10 µM (A549)?
Its inhibition of growth at 10 µM is 12.9%.

What about the inhibition of growth at 10 µM (OVCAR-8) of the same molecule?
Its inhibition of growth at 10 µM is less than 1%.

What about the inhibition of growth at 10 µM (MOLT-4) of the same molecule?
Its inhibition of growth at 10 µM is less than 1%.

What about the inhibition of growth at 10 µM (MDA-MB-435) of the same molecule?
The inhibition of growth at 10 µM was less than 1%.

And the inhibition of growth at 10 µM (COLO 205)?
Its inhibition of growth at 10 µM is 1%.

What about the inhibition of growth at 10 µM (SNB-75) of the same molecule?
The inhibition of growth at 10 µM was 21%.

And the inhibition of growth at 10 µM (MCF7)?
Its inhibition of growth at 10 µM is 1%.

What about the inhibition of growth at 10 µM (786-0) of the same molecule?
Its inhibition of growth at 10 µM is less than 1%.

What about the inhibition of growth at 10 µM (HOP-62) of the same molecule?
The inhibition of growth at 10 µM was less than 1%.

And the inhibition of growth at 10 µM (RPMI-8226)?
The inhibition of growth at 10 µM was less than 1%.

And the inhibition of growth at 10 µM (U-251)?
The inhibition of growth at 10 µM was less than 1%.

And the inhibition of growth at 10 µM (HCT-15)?
The inhibition of growth at 10 µM was 1%.

And the inhibition of growth at 10 µM (SNB-19)?
Its inhibition of growth at 10 µM is less than 1%.

What about the inhibition of growth at 10 µM (NCI-H226) of the same molecule?
Its inhibition of growth at 10 µM is less than 1%.

What about the inhibition of growth at 10 µM (SK-MEL-5) of the same molecule?
The inhibition of growth at 10 µM was less than 1%.

And the inhibition of growth at 10 µM (MDA-MB-231)?
Its inhibition of growth at 10 µM is less than 1%.

And the inhibition of growth at 10 µM (SK-MEL-28)?
The inhibition of growth at 10 µM was less than 1%.

What about the inhibition of growth at 10 µM (HCT-116) of the same molecule?
Its inhibition of growth at 10 µM is 10.5%.

And the inhibition of growth at 10 µM (NCI-H23)?
Its inhibition of growth at 10 µM is less than 1%.

And the inhibition of growth at 10 µM (SF-539)?
Its inhibition of growth at 10 µM is less than 1%.

And the inhibition of growth at 10 µM (T47D)?
The inhibition of growth at 10 µM was less than 1%.

And the inhibition of growth at 10 µM (MDA-MB-468)?
Its inhibition of growth at 10 µM is less than 1%.

And the inhibition of growth at 10 µM (RXF 393)?
Its inhibition of growth at 10 µM is less than 1%.

And the inhibition of growth at 10 µM (EKVX)?
The inhibition of growth at 10 µM was less than 1%.

And the inhibition of growth at 10 µM (HT-29)?
The inhibition of growth at 10 µM was less than 1%.
